Source: PubChem BioAssay
CHRM5 agonist – agonists of human muscarinic M5 receptor (CHRM5) | P08912 | CHO-K1 hM5 cells, Fluo-8 calcium fluorescence; 0% DMSO wells, 100% maximal acetylcholine response | activation, % at 3 µM | actives 0.19% (n = 360,000);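 active means activation above the run's mean over test compounds plus 3 SD, cut at about 23% in these data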;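 further: signal is peak over basal fluorescence ratio across the kinetic read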
Target sequence (P08912 whole entry, looked up): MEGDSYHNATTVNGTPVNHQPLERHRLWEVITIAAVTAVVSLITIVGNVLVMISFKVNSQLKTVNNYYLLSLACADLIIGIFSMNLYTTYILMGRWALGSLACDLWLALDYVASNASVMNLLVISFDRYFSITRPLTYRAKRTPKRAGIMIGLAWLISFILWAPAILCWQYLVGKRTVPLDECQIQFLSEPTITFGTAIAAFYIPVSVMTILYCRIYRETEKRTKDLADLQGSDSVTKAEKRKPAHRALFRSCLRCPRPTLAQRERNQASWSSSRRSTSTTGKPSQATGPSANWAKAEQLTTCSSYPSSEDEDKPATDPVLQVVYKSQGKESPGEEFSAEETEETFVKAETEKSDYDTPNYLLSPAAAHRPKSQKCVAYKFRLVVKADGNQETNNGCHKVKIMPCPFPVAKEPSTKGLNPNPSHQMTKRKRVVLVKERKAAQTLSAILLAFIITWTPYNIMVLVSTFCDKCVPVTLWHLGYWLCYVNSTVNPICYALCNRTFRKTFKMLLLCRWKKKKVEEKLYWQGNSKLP
M5 antag – blocks acetylcholine activation of human M5 receptor. inhibition, % at 3 µM. P08912. actives 0.59% (n = 360,000). AID 624040. CHO-hM5 cells, Fluo-8 calcium fluorescence, ACh EC80;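 active means inhibition above a per-plate cutoff, the mean of that plate's test compounds plus 3 SD, cut at about 27% in these data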;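 further: 0% = acetylcholine EC80 with DMSO and 100% = DMSO without agonist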
CHRM4 antagonist – CHRM4 antagonism in calcium assay; actives 0.73% (n = 360,000); CHO-hM4 cells, ACh EC80, Fluo-8 calcium fluorescence; inhibition, % at 3 µM; AID 624125; P08173;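 active means inhibition above its plate's cutoff, the mean inhibition of sample wells plus 3 SD, cut at about 27% in these data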;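 further: 0% = acetylcholine EC80 with DMSO and 100% = DMSO without agonist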
M5 PAM – positive allosteric modulators of human muscarinic M5 receptor | actives 0.3% (n = 360,000) | P08912 | CHO-K1 hM5, Fluo-8 calcium, ACh EC20 PAM; 0% = ACh EC20, 100% = ACh EC100 | activation, % at 3 µM;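 active means activation above the run cutoff, the mean activation of all test compounds plus 3 SD, cut at about 18% in these data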
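Measured by: Fluo-8 calcium fluorescence; material: human M5 receptor in CHO-K1 cells; schedule: Post-acetylcholine fluorescence recording 140 s; benchmarks: low control EC20 acetylcholine (0%), high control EC100 acetylcholine (100%); read-out: Max/basal fluorescence ratio as % of EC20–EC100 ACh window; compound: single dose, 3 µM nominal final test concentration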
M4 ag – CHRM4 agonism in calcium assay. actives 0.14% (n = 360,000). CHO-K1 hM4/Gqi5, Fluo-8 calcium fluorescence; vehicle 0%, full acetylcholine response 100%. activation, % at 3 µM. P08173;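 active means activation above the run mean over all test wells plus 3 SD, cut at about 32% in these data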;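 further: peak over basal fluorescence ratio per well then scaled between controls; 0% = DMSO wells and 100% = acetylcholine at EC100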
M4 PAM – potentiates acetylcholine response at human M4 receptor. P08173. CHO-K1 hM4/Gqi5, Fluo-8 calcium fluorescence, ACh EC20; 0% = ACh EC20, 100% = maximal ACh. activation, % at 3 µM. actives 0.4% (n = 360,000);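 active means activation above its plate's cutoff, the mean activation of sample wells plus 3 SD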
* hit, by the source's call; ! = not confirmed by another sample. Sampled rows, rich in hits. Any-hit rate of the full collection: about 1.9%.

SMILES	CHRM5 agonist	M5 antag	CHRM4 antagonist	M5 PAM	M4 ag	M4 PAM
COc1ccc(OCC(O)CNS(=O)(=O)c2ccc(NC(C)=O)cc2)cc1 (centres undefined)	-5	10	5	-5	2	0
O=[N+]([O-])c1ccc2c(c1)C(O)n1ncnc1S2 (centres undefined)	-2	-1	2	5	1	7
O=C(c1cc(COc2ccc3ncccc3c2)on1)N1CCCCCC1	10	27*	3	-27	22	-4
CCC(=O)N(CC)c1nc(-c2ccc(OC)cc2)cs1	4	8	9	-7	59*	-22
O=C(Nc1cccc(NC(=O)c2ccc(-c3ccc(Br)cc3)o2)c1)c1ccco1	-1	31*	32*	-19	12	-22
Cc1ccc(NC(=O)C(C)OC(=O)Cc2c[nH]c3ccccc23)cc1 (centres undefined)	-5	-10	-12	17	2	24*
CC(C)C(O)(CC#CCN1CCCC1)c1ccccc1 (centres undefined)	-18	42*	49*	-35	1	-26
CC1CCC(C(C)C)C(OCC[N+](C)(C)C)C1 (centres undefined)	-7	99*	99*	-20	1	-36
O=C(Cn1c(=O)oc2cc(S(=O)(=O)N3CCCC3)ccc21)Nc1ccccn1	2	-3	2	-4	1	0
O=C1COc2ccc(C(=O)COC(=O)c3nc(Cl)ccc3Cl)cc2N1	0	-6	-1	5	0	2
COc1ccc(OC)c(C2CC(=O)N3CN(c4ccccc4F)CSC3=C2C#N)c1 (centres undefined)	-1	-13	-10	22*	0	3
COc1cccc(S(=O)(=O)Nc2cccc(C(=O)N3CCCC3)c2)c1	-3	5	-2	-1	0	-1
CSc1ccc2c(c1)N(CCC1CCCCN1C)c1ccccc1S2 (centres undefined)	4	100*	98*	-19	19	-19
COc1ccc(CNC(=O)c2sc(=O)n(Cc3ccc(C)cc3)c2C)cc1OC	7	4	3	-7	7	1
Cn1c(=O)c2c(ncn2CC(=O)OCC(=O)NCc2ccccc2Cl)n(C)c1=O	-1	1	-4	6	1	4
O=C(C[n+]1cc(-c2ccc(F)cc2)n2c1CCC2)N1c2ccccc2Sc2ccccc21	-8	97*	81*	-19	1	-17
O=S(=O)(Nc1ccc(Cc2ccncc2)cc1)c1ccc(Cl)c(Cl)c1	-7	7	34*	-21	8	-33
COc1ccccc1CNc1ccc([N+](=O)[O-])cc1C	-5	33*	3	-15	13	-12
CCCSc1nc(NCc2ccco2)c2c3c(sc2n1)COC(C)(C)C3	4	-3	5	4	-1	43*
CS(=O)(=O)N1Cc2cc(C(=O)NCC3CC3)nc(-c3cccc(-c4cccnc4)c3)c2[C@H]1CCO	-3	8	-5	11	0	7
CCC(C)(C)NC(=O)C(c1ccco1)N(C(=O)CNC(=O)c1cccs1)c1cccnc1 (centres undefined)	-1	29*	-12	29*	6	4
CCOC(=O)c1ccc(N=c2sc(C(=O)OC)cc(=O)n2CCCN2CCOCC2)cc1	-1	3	52*!	-8	2	-13
Cc1nc2ccn(Cc3ccccc3)c(=O)c2cc1C(=O)N1CCN(c2ccccc2)CC1	-4	6	-6	2	1	14*
Cc1nc2ccc(NS(=O)(=O)c3ccc4c(c3)OCCO4)cc2s1	9	25	27*	-13	11	2
CN1CCC(N(C)CC(O)c2ccccc2)CC1 (centres undefined)	1	4	-3	4	1	1
SMILES	CHRM5 agonist	M5 antag	CHRM4 antagonist	M5 PAM	M4 ag	M4 PAM
COc1cc(OC)c(C(=O)Nc2cccc(C(C)=O)c2)cc1OC	-1	1	0	-3	3	-3
CC1CCCN(C(C(=O)NC2CCCCC2)c2cc3c(cc2[N+](=O)[O-])OCO3)C1 (centres undefined)	-1	5	-10	-1	0	25*
COc1ccc(CC(=O)Nc2ccccc2C(=O)N2CCCC2)cc1	0	11	10	-3	1	-4
CC(C)(C)OC(=O)NCCCCCc1cn(CC(=O)NCCCCCCCCCCC(=O)N2CCN(C(=O)OC(C)(C)C)CC2)nn1	6	12	2	-9	6	0
CCc1c(N)nc(N)nc1Nc1ccc(C)c(C)c1	2	4	-17	-12	4	7
CC(C)c1ccc(NC(=O)CSc2nc(=O)[nH]c3c2CCCC3)cc1	45*	-5	-8	3	1	28*
CCC(=O)N1CCc2cc(S(=O)(=O)NCCN3CCCCC3CC)ccc21 (centres undefined)	-10	-9	-6	24*	0	1
CCOc1nc(-c2ccccc2)ccc1-c1noc(COC)n1	-7	-12	-3	18*	-1	17
CC(=O)SCC[N+](C)(C)C	63*	20	-1	-20	1	-5
COc1ccc(/C=C/C(=O)OCC(=O)Nc2cccc(C(C)=O)c2)cc1	3	2	-6	-6	13	-18
CCCc1nc2sc3c(c2c(=O)[nH]1)CCCC3	-2	-3	-8	18*	0	5
COc1ccc(N(CC(=O)Nc2c(C)n(C)n(-c3ccccc3)c2=O)S(=O)(=O)c2ccc(F)cc2)cc1	-1	11	-8	21*	4	22*
O=C(Nc1ccc(F)cc1)C1CCN(S(=O)(=O)c2cccs2)CC1	3	-7	-4	-10	7	-7
CCN1CCN(CCn2c(=S)[nH]c3cc4c(cc3c2=O)OCO4)CC1	-6	29*	6	-19	0	-8
CC(=O)Oc1ccc(Cn2c(C)c(C(=O)NCc3cccc(C(F)(F)F)c3)sc2=O)cc1	1	5	-2	-9	10	-4
Cc1cc(-c2csc(NC(=O)c3ccc(C#N)cc3)n2)c(C)n1Cc1ccco1	3	7	15	6	1	25*
Cc1cc(C)c(C)c(S(=O)(=O)NC(C(=O)O)C(C)C)c1C (centres undefined)	-1	-1	-5	9	3	11
Cc1cnc(C(=O)OCc2cc(=O)n3c(C)cccc3n2)cn1	3	5	-2	8	0	-2
COc1ccccc1NC(=O)CN(c1ccccc1)S(=O)(=O)c1ccccc1	-2	8	-18	16	2	-7
O=C(NCCCNC(=O)c1cnccn1)c1ccc(Cl)cc1	-3	17	0	0	2	1
